Measurements of several laboratories.
INSR: Insulin receptor (INSR, Homo sapiens, UniProt P06213)
INSR phosphorylated: Insulin receptor, phosphorylated (INSR, Homo sapiens, UniProt P06213)

CN(C)C1CCN(CC#Cc2nn(C3CCCC3)c3nc(NCc4ccccc4)ncc23)C1 (centres unmarked)
inhibition (INSR; enzyme activity, inhibitor, FRET; 0.1 µM): 7%

O=C(NCc1ncc(C(F)(F)F)cc1Cl)c1ccc2c(c1)C1(CCS(=O)(=O)CC1)[C@@H](C1CC1)N2S(=O)(=O)c1ccc(F)cc1
remaining binding (INSR; cell-free assay, competition with immobilised ligand; 1 µM): 100%

CS(=O)(=O)Nc1cccc(-c2csc(NC(=O)CSc3nc4nccnc4c(=O)n3CCc3ccccc3)n2)c1
inhibition (INSR; enzyme activity, inhibitor; 10 µM): 1%

CN1CC(Oc2cnc(C#N)cc2-c2ccn3nc(NC(=O)C4CC4)cc3c2)C1
inhibition (INSR phosphorylated; enzyme activity, inhibitor; 1 µM): 1%

CNCc1ccc(-c2cc(-c3nc(-c4ccc(S(=O)(=O)C(C)C)cc4)cnc3N)on2)cc1
inhibition (INSR; enzyme activity, inhibitor; 0.4 µM): 0%

CNC(=O)c1ccccc1Nc1cc(Nc2ccc(N3CCOCC3)cc2OC)ncc1C(F)(F)F
inhibition (INSR; enzyme activity, inhibitor; 1 µM): > 50%

CC(C)c1ccc(NC(=O)c2cccs2)c(-c2nc3ccccc3[nH]c2=O)c1
activity vs control (INSR; enzyme activity, inhibitor; 1 µM): 91%

Cc1ccc(C(=O)NCc2ccsc2)cc1C#Cc1cn(C(C)C)c2ncnc(N)c12
activity vs control (INSR; enzyme activity, inhibitor; 1 µM): 82%

Cc1nc(C2CCN(C(=O)c3ccc(OC(F)(F)F)cc3N)CC2)c2ncc(N3CCN(C)CC3)cc2n1
remaining binding (INSR; cell-free assay, competition with immobilised ligand; 1 µM): 93%

COc1cc2ncnc(Nc3ccc(Oc4ccccc4)c(C)c3C)c2cc1OC
inhibition (INSR; enzyme activity, inhibitor; 1 µM): 5%

COc1cc2c(Nc3ccc(Br)cc3F)ncnc2cc1OCC1CCN(C)CC1
remaining signal (INSR; cell-free assay; 0.5 µM): 102%

Cc1cc(NC(=O)c2cccc3cc(-c4cccc5[nH]nc(N)c45)ccc23)ccc1F
activity vs control (INSR phosphorylated; enzyme activity, inhibitor; 0.1 µM): 91%

C[C@H](NC(=O)c1cnc2n1[C@](C)(Cc1ccc(C#N)cc1)C(=O)N2c1cc(Cl)c(F)c(Cl)c1)C(=O)NC1(c2ccccn2)CC1
remaining binding (INSR; cell-free assay, competition with immobilised ligand; 1 µM): 100%

Cc1ccc(Nc2nccc(N(C)c3ccc4c(C)n(C)nc4c3)n2)cc1S(N)(=O)=O
inhibition (INSR; enzyme activity, inhibitor; 0.3 µM): 6%

CCC(=N\O)/C(C)=C/c1ccc(F)cc1
remaining binding (INSR; cell-free assay, competition with immobilised ligand; 1 µM): 100%

CSc1nc(C)c(-c2ccnc(Nc3ccc(N4CCOCC4)cc3)c2)[nH]1
inhibition (INSR; cell-free assay, inhibitor; 10 µM): -1.8%

O=C1Nc2ccc(Cl)cc2C1=Cc1cc(Cl)c(O)c(Cl)c1
remaining signal (INSR; cell-free assay; 0.5 µM): 99.2%

CC(C)(O)c1cncc(-c2nc3ccc(F)cc3n2C2CC2)c1
remaining binding (INSR; cell-free assay, competition with immobilised ligand; 1 µM): 100%

Nc1ncnc2occ(-c3ccc(NC(=O)Nc4cc(C(F)(F)F)ccc4F)cc3)c12
remaining signal (INSR; cell-free assay; 20 µM): 3.2%

O=C(NS(=O)(=O)c1ccc(NCC2CCOCC2)c([N+](=O)[O-])c1)c1ccc(N2CCN(Cc3ccc(C(F)(F)F)cc3-c3ccc(Cl)cc3)CC2)cc1Oc1cnc2[nH]ccc2c1
remaining binding (INSR; cell-free assay, competition with immobilised ligand; 1 µM): 89%

CCCS(=O)(=O)Nc1ccc(F)c(C(=O)c2c[nH]c3ncc(-c4ccc(Cl)cc4)cc23)c1F
inhibition (INSR; enzyme activity, inhibitor; 1 µM): < 10%

C[C@@H]1CCN(C(=O)CC#N)C[C@@H]1N(C)c1ncnc2[nH]ccc12
remaining signal (INSR; cell-free assay; 0.5 µM): 101%

FC(F)(F)c1ccc2c(c1)nc(-c1cccnc1)n2C1CC1
remaining binding (INSR; cell-free assay, competition with immobilised ligand; 1 µM): 100%
